Legend:
Settings in all cases: in vivo
Rattus norvegicus [1] = assay: Biodistribution in lungs of immature female rat after 1 hr administration of 3 micro Ci (111 kBq) in the presence of (+E2); assay type: ADME, organism-based, Lung
Outline: (§1)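 Immature female Long Evans rats (21–24 days, 45–70 g), unanesthetized in retention cages, given 3 µCi (111 kBq) 125I-labeled steroid i.v. via lateral tail vein. Vehicle was ethanol diluted in saline containing 1% Tween-80, giving 9% ethanol final. The blocking group received 60 µg unlabeled estradiol co-injected. Rats were killed under ether by axillary bleeding, and tissues were KCl-washed and gamma-counted. Data are %ID/g, mean ± SE, n=3–5.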

Rattus norvegicus [2] = assay: Biodistribution in liver of immature female rat after 1 hr administration of 3 micro Ci (111 kBq) in the presence of (+E2); assay type: ADME, organism-based; outline: as §1
Rattus norvegicus [3] = assay: Biodistribution in uterus of immature female rat after 3 hour administration of 3 micro Ci (111 kBq) in the absence of 60 microg estradiol; assay type: ADME, organism-based
Outline: (§2)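 Immature female Long Evans rats (21–24 days, 45–70 g), 3–5 per group, unanesthetized in retention cages, given 3 μCi (111 kBq) 125I-labeled steroid by lateral tail vein. Vehicle: ethanol diluted with saline containing 1% Tween-80, final ethanol 9%. +E2 group co-injected 60 μg unlabeled estradiol (1 h only). Killed under ether; tissues KCl-washed, weighed, gamma-counted. Output: %ID/g (mean, SE) and uterus to blood or nontarget (muscle, spleen, lungs) ratios.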

Rattus norvegicus [4] = assay: Biodistribution in fat of immature female rat after 3 hour administration of 3 micro Ci (111 kBq) in the absence of 60 microg estradiol; assay type: ADME, organism-based, Adipose tissue; outline: as §1
Rattus norvegicus [5] = assay: Biodistribution in muscle of immature female rat after 1 hr administration of 3 micro Ci (111 kBq) in the presence of (+E2); assay type: ADME, organism-based, Muscle tissue
Outline: (§3)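 Immature female Long Evans rats (21–24 days, 45–70 g), three to five per group, given 125I-labeled steroid (3 μCi, 111 kBq) by lateral tail vein without anesthesia. Vehicle: ethanol diluted in saline with 1% Tween-80, final ethanol 9%, 0.22 μm filtered. +E2 groups received 60 μg unlabeled estradiol co-injected. Killed under ether at set times; tissues KCl-washed, blotted, weighed, gamma counted; %ID/g, mean with SE.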

Rattus norvegicus [6] = assay: Biodistribution in uterus / blood of immature female rat after 1 hr administration of 3 micro Ci (111 kBq) in the absence of 60 microg estradiol; assay type: ADME, organism-based
Outline: (§4)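 Same in vivo procedure: immature female Long Evans rats (21–24 days), three to five per group, 3 μCi (111 kBq) tracer i.v. via tail vein in 9% ethanol/saline/1% Tween-80, ± 60 μg estradiol co-injected at 1 h. Uterus %ID/g (gamma counting) divided by blood, or by nontarget organ (muscle, spleen, lungs), %ID/g to give ratios.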

Rattus norvegicus [7] = assay: Biodistribution in liver of immature female rat after 12 hour administration of 3 micro Ci (111 kBq) in the absence of 60 microg estradiol; assay type: ADME, organism-based; outline: as §1
Rattus norvegicus [8] = assay: Biodistribution in blood of immature female rat after 5 hour administration of 3 micro Ci (111 kBq) in the absence of 60 microg estradiol; assay type: ADME, organism-based; outline: as §1
Rattus norvegicus [9] = assay: Biodistribution in muscle of immature female rat after 5 hour administration of 3 micro Ci (111 kBq) in the absence of 60 microg estradiol; assay type: ADME, organism-based, Muscle tissue; outline: as §3
Rattus norvegicus [10] = assay: Biodistribution in uterus / blood of immature female rat after 12 hour administration of 3 micro Ci (111 kBq) in the absence of 60 microg estradiol; assay type: ADME, organism-based; outline: as §4
Rattus norvegicus [11] = assay: Biodistribution in uterus / spleen, muscle, lungs of immature female rat after 1 hr administration of 3 micro Ci (111 kBq) in the absence of 60 microg estradiol; assay type: ADME, organism-based; outline: as §4
Rattus norvegicus [12] = assay: Biodistribution in uterus / spleen, muscle, lungs of immature female rat after 12 hour administration of 3 micro Ci (111 kBq) in the absence of 60 microg estradiol; assay type: ADME, organism-based; outline: as §2
Rattus norvegicus [13] = assay: Biodistribution in uterus of immature female rat after 5 hour administration of 3 micro Ci (111 kBq) in the absence of 60 microg estradiol; assay type: ADME, organism-based; outline: as §2
Rattus norvegicus [14] = assay: Biodistribution in blood of immature female rat after 3 hour administration of 3 micro Ci (111 kBq) in the absence of 60 microg estradiol; assay type: ADME, organism-based; outline: as §1
Rattus norvegicus [15] = assay: Biodistribution in spleen of immature female rat after 3 hour administration of 3 micro Ci (111 kBq) in the absence of 60 microg estradiol; assay type: ADME, organism-based; outline: as §3
Rattus norvegicus [16] = assay: Biodistribution in liver of immature female rat after 3 hour administration of 3 micro Ci (111 kBq) in the absence of 60 microg estradiol; assay type: ADME, organism-based; outline: as §1
Rattus norvegicus [17] = assay: Biodistribution in thyroid of immature female rat after 1 hr administration of 3 micro Ci (111 kBq) in the presence of (+E2); assay type: ADME, organism-based, Thyroid gland; outline: as §3
Rattus norvegicus [18] = assay: Biodistribution in uterus of immature female rat after 12 hour administration of 3 micro Ci (111 kBq) in the absence of 60 microg estradiol; assay type: ADME, organism-based; outline: as §2
Rattus norvegicus [19] = assay: Biodistribution in kidney of immature female rat after 12 hour administration of 3 micro Ci (111 kBq) in the absence of 60 microg estradiol; assay type: ADME, organism-based; outline: as §1
Rattus norvegicus [20] = assay: Biodistribution in spleen of immature female rat after 1 hr administration of 3 micro Ci (111 kBq) in the presence of (+E2); assay type: ADME, organism-based; outline: as §3
Rattus norvegicus [21] = assay: Biodistribution in uterus of immature female rat after 1 hr administration of 3 micro Ci (111 kBq) in the presence of (+E2); assay type: ADME, organism-based; outline: as §2
Rattus norvegicus [22] = assay: Biodistribution in thyroid of immature female rat after 5 hour administration of 3 micro Ci (111 kBq) in the absence of 60 microg estradiol; assay type: ADME, organism-based, Thyroid gland; outline: as §3
Rattus norvegicus [23] = assay: Biodistribution in liver of immature female rat after 1 hr administration of 3 micro Ci (111 kBq) in the absence of 60 microg estradiol; assay type: ADME, organism-based; outline: as §1
Rattus norvegicus [24] = assay: Biodistribution in uterus / spleen, muscle, lungs of immature female rat after 5 hour administration of 3 micro Ci (111 kBq) in the absence of 60 microg estradiol; assay type: ADME, organism-based; outline: as §2
Rattus norvegicus [25] = assay: Biodistribution in lungs of immature female rat after 3 hour administration of 3 micro Ci (111 kBq) in the absence of 60 microg estradiol; assay type: ADME, organism-based, Lung; outline: as §3
Rattus norvegicus [26] = assay: Biodistribution in kidney of immature female rat after 1 hr administration of 3 micro Ci (111 kBq) in the presence of (+E2); assay type: ADME, organism-based; outline: as §1

Structure (SMILES) | ID/g (Rattus norvegicus [1]) | ID/g (Rattus norvegicus [3]) | ID/g (Rattus norvegicus [4]) | ID/g (Rattus norvegicus [5]) | uterus-to-blood ratio of %ID/g (Rattus norvegicus [6]) | ID/g (Rattus norvegicus [7]) | ID/g (Rattus norvegicus [8]) | ID/g (Rattus norvegicus [9]) | Uterus-to-blood radioactivity ratio (dimensionless) (Rattus norvegicus [10]) | uterus-to-nontarget tissue uptake ratio (Rattus norvegicus [11]) | uterus to nontarget tissue ratio (Rattus norvegicus [12]) | ID/g (Rattus norvegicus [13]) | ID/g (Rattus norvegicus [14]) | ID/g (Rattus norvegicus [15]) | ID/g (Rattus norvegicus [16]) | ID/g (Rattus norvegicus [17]) | ID/g (Rattus norvegicus [18]) | ID/g (Rattus norvegicus [19]) | ID/g (Rattus norvegicus [20]) | ID/g (Rattus norvegicus [21]) | further results
CO[C@H]1C[C@@]2(C)[C@@H](CC[C@@]2(O)/C=C\I)[C@@H]2CCc3c(ccc(O)c3F)[C@H]21 | 0.95% | 7.48% | 1.13% | 0.77% | 10.55% | 0.83% | 0.51% | 0.4% | 34.58% | 7.3% | 19.35% | 10.96% | 0.56% | 0.72% | 1.21% | 441% | 8.31% | 1.23% | 1.28% | 1.06% | ID/g (Rattus norvegicus [2]): 2.77%; ID/g (Rattus norvegicus [22]): 2369%; ID/g (Rattus norvegicus [23]): 2%; uterus to nontarget tissue ratio (Rattus norvegicus [24]): 21.03%; ID/g (Rattus norvegicus [25]): 0.66%; ID/g (Rattus norvegicus [26]): 1.36%
CO[C@H]1C[C@@]2(C)[C@@H](CC[C@@]2(O)/C=C/I)[C@@H]2CCc3cc(O)c(F)cc3[C@H]21 | 1.22% | 3.23% | 1.82% | 1.02% | 9.82% | 1.48% | 0.32% | 0.45% | 10.45% | 4.78% | 6.75% | 3.9% | 0.38% | 0.8% | 3.56% | 243% | 1.2% | 0.15% | 1.04% | 0.81% | ID/g (Rattus norvegicus [22]): 412%; ID/g (Rattus norvegicus [23]): 3.5%; uterus to nontarget tissue ratio (Rattus norvegicus [24]): 8.56%; ID/g (Rattus norvegicus [25]): 0.62%; ID/g (Rattus norvegicus [26]): 1.58%
C[C@@H]1Cc2cc(O)c(F)cc2[C@H]2CC[C@@]3(C)[C@@H](CC[C@@]3(O)/C=C\I)[C@H]12 | 0.42% | 4.03% | 1.54% | 0.29% | 8.3% | 1.69% | 0.33% | 0.29% | 18.13% | 5.13% | 15.99% | 3.4% | 0.32% | 0.74% | 1.81% | 204% | 3.84% | 0.36% | 0.56% | 0.39% | ID/g (Rattus norvegicus [2]): 1.83%; ID/g (Rattus norvegicus [22]): 424%; ID/g (Rattus norvegicus [23]): 2.19%; uterus to nontarget tissue ratio (Rattus norvegicus [24]): 8.94%; ID/g (Rattus norvegicus [25]): 0.36%; ID/g (Rattus norvegicus [26]): 0.62%
